Legend:
[1] = Hydrolysis were done at 25 degree C in 0.05 M phosphate buffer (pH 7.4); format: ADME
In short: (§1)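 Model pyridinium salts were hydrolysed to pyridones at 25 °C in 0.05 M phosphate buffer, pH 7.4. Decay of the pyridinium UV absorption maximum was monitored over time, giving pseudo-first-order k_obs and half-life.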

[2] = Half life of the compound; format: ADME
[3] = system: MX1; assay: In vivo activity against murine MX-1 tumor system at the dose of 90mg/kg, activity expressed as %T/C.; format: functional, Mus musculus
[4] = In vivo activity against murine M5076 tumor system at the dose of 90 mg/kg, activity expressed as TDS; 10/10; format: functional, Mus musculus
[5] = In vivo body weight difference was determined in murine M5076 tumor system at the dose of 90 mg/kg; format: functional, Mus musculus
[6] = system: L1210; assay: In vivo activity against murine L1210 tumor system at the dose of 50 mg/kg, activity expressed as KE; format: functional, Mus musculus
In short: (§2)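 L1210 lymphocytic leukemia: ascitic fluid with ca. 10^6 cells injected ip into CD2F1 mice. Dosing started 24 h after inoculation and was repeated daily for five doses in total, from solutions or suspensions made fresh each day. Toxicity day survivors were scored on day 5. Body weight difference is day 5 minus day 1. %T/C is based on median survival time versus controls.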

[7] = In vivo activity against murine M5076 tumor system at the dose of 45 mg/kg, activity expressed as KE; format: functional, Mus musculus
In short: (§3)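 M5076: ascitic fluid with ca. 10^6 cells inoculated ip into CD2F1 mice. Dosing started 24 h after inoculation and was then given every 4 days for four doses in total, from solutions or suspensions made fresh each day. Toxicity day survivors were scored on day 5. Body weight difference is day 14 minus day 1. %T/C is based on median survival time versus controls.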

[8] = system: P388; assay: In vivo body weight difference was determined against P388 Lymphocytic Leukemia in CD2F1 mice at the dose of 25 mg/kg; format: functional, Mus musculus
[9] = system: L1210; assay: In vivo body weight difference was determined in murine L1210 tumor system at the dose of 25 mg/kg; format: functional, Mus musculus
[10] = system: P388; assay: In vivo activity against P388 Lymphocytic Leukemia in CD2F1 mice at the dose of 12.5 mg/kg, activity expressed as KE; format: functional, Mus musculus
[11] = system: P388; assay: In vivo activity against P388 Lymphocytic Leukemia in CD2F1 mice at the dose of 50 mg/kg, activity expressed as KE; format: functional, Mus musculus
[12] = system: P388; assay: In vivo activity against P388 Lymphocytic Leukemia in CD2F1 mice at the dose of 12.5 mg/kg, activity expressed as TDS; 6/6; format: functional, Mus musculus
In short: (§4)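 CD2F1 mice were inoculated with ascitic fluid holding ca. 10^6 P388 cells. Drug was given daily from 24 h after inoculation, from solutions or suspensions made fresh each day, some as a saline suspension. TDS is survivors/initial animals on day 5. BWD is body weight on day 5 minus day 1. %T/C compares median survival of treated and control mice.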

[13] = system: P388; assay: In vivo activity against P388 Lymphocytic Leukemia in CD2F1 mice at the dose of 50 mg/kg, activity expressed as % T/C; format: functional, Mus musculus; in short: as §4
[14] = system: P388; assay: In vivo body weight difference was determined against P388 Lymphocytic Leukemia in CD2F1 mice at the dose of 200 mg/kg; format: functional, Mus musculus
[15] = In vivo activity against murine M5076 tumor system at the dose of 180 mg/kg, activity expressed as TDS; 3/10; format: functional, Mus musculus; in short: as §3
[16] = system: L1210; assay: In vivo activity against murine L1210 tumor system at the dose of 50 mg/kg, activity expressed as %T/C.; format: functional, Mus musculus; in short: as §2
[17] = In vivo activity against murine M5076 tumor system at the dose of 45 mg/kg, activity expressed as TDS; 10/10; format: functional, Mus musculus
[18] = system: P388; assay: In vivo activity against P388 Lymphocytic Leukemia in CD2F1 mice at the dose of 25 mg/kg, activity expressed as TDS; 6/6; format: functional, Mus musculus; in short: as §4
[19] = system: L1210; assay: In vivo activity against murine L1210 tumor system at the dose of 25 mg/kg, activity expressed as %T/C.; format: functional, Mus musculus; in short: as §2
[20] = system: P388; assay: In vivo activity against P388 Lymphocytic Leukemia in CD2F1 mice at the dose of 200 mg/kg, activity expressed as TDS; 6/6; format: functional, Mus musculus; in short: as §4
[21] = system: L1210; assay: In vivo activity against murine L1210 tumor system at the dose of 100 mg/kg, activity expressed as TDS; 0/6; format: functional, Mus musculus; in short: as §2
[22] = In vivo activity against murine M5076 tumor system at the dose of 90 mg/kg, activity expressed as %T/C.; format: functional, Mus musculus
[23] = system: P388; assay: In vivo body weight difference was determined against P388 Lymphocytic Leukemia in CD2F1 mice at the dose of 100 mg/kg; format: functional, Mus musculus
[24] = system: P388; assay: In vivo activity against P388 Lymphocytic Leukemia in CD2F1 mice at the dose of 100 mg/kg, activity expressed as TDS; 6/6; format: functional, Mus musculus; in short: as §4
[25] = system: MX1; assay: In vivo activity against murine MX-1 tumor system at the dose of 180 mg/kg, activity expressed as TDS; 0/6; format: functional, Mus musculus
[26] = system: P388; assay: In vivo activity against P388 Lymphocytic Leukemia in CD2F1 mice at the dose of 12.5 mg/kg, activity expressed as % T/C; format: functional, Mus musculus; in short: as §4
[27] = system: P388; assay: In vivo activity against P388 Lymphocytic Leukemia in CD2F1 mice at the dose of 25 mg/kg, activity expressed as KE; format: functional, Mus musculus
[28] = In vivo body weight difference was determined in murine M5076 tumor system at the dose of 45 mg/kg; format: functional, Mus musculus
[29] = system: P388; assay: In vivo activity against P388 Lymphocytic Leukemia in CD2F1 mice at the dose of 50 mg/kg, activity expressed as TDS; 6/6; format: functional, Mus musculus; in short: as §4
[30] = system: L1210; assay: In vivo body weight difference was determined in murine L1210 tumor system at the dose of 50 mg/kg; format: functional, Mus musculus
[31] = In vivo body weight difference was determined in murine M5076 tumor system at the dose of 180 mg/kg; format: functional, Mus musculus
[32] = system: P388; assay: In vivo activity against P388 Lymphocytic Leukemia in CD2F1 mice at the dose of 100 mg/kg, activity expressed as % T/C; format: functional, Mus musculus; in short: as §4
[33] = system: L1210; assay: In vivo activity against murine L1210 tumor system at the dose of 50 mg/kg, activity expressed as TDS; 6/6; format: functional, Mus musculus; in short: as §2
[34] = In vivo activity against murine M5076 tumor system at the dose of mg/kg, activity expressed as %T/C.; format: functional, Mus musculus
[35] = system: L1210; assay: In vivo activity against murine L1210 tumor system at the dose of 25 mg/kg, activity expressed as TDS; 6/6; format: functional, Mus musculus; in short: as §2
[36] = In vivo activity against murine M5076 tumor system at the dose of 90 mg/kg, activity expressed as KE; format: functional, Mus musculus
[37] = system: L1210; assay: In vivo activity against murine L1210 tumor system at the dose of 25 mg/kg, activity expressed as KE; format: functional, Mus musculus; in short: as §2
[38] = system: P388; assay: In vivo activity against P388 Lymphocytic Leukemia in CD2F1 mice at the dose of 400 mg/kg, activity expressed as TDS; 0/6; format: functional, Mus musculus; in short: as §4
[39] = system: P388; assay: In vivo body weight difference was determined against P388 Lymphocytic Leukemia in CD2F1 mice at the dose of 50 mg/kg; format: functional, Mus musculus
[40] = system: MX1; assay: In vivo body weight difference was determined in murine MX-1 tumor system at the dose of 90 mg/kg; format: functional, Mus musculus
[41] = system: MX1; assay: In vivo activity against murine MX-1 tumor system at the dose of 90 mg/kg, activity expressed as TDS; 6/6; format: functional, Mus musculus
[42] = system: P388; assay: In vivo activity against P388 Lymphocytic Leukemia in CD2F1 mice at the dose of 25 mg/kg, activity expressed as % T/C; format: functional, Mus musculus; in short: as §4
[43] = system: P388; assay: In vivo body weight difference was determined against P388 Lymphocytic Leukemia in CD2F1 mice at the dose of 12.5 mg/kg; format: functional, Mus musculus
[44] = system: P388; assay: In vivo activity against P388 Lymphocytic Leukemia in CD2F1 mice at the dose of 100 mg/kg, activity expressed as KE; format: functional, Mus musculus
[45] = Hydrolysis at 25 degree C in 0.05 M phosphate buffer (pH 7.4); the rate was too fast to measure these conditions.; format: ADME; in short: as §1

SMILES: Cc1ccc(F)[n+](C)c1.O=S(=O)([O-])C(F)(F)F
- K obs [1]: 0.0605 min⁻¹
- half-life [2]: 0.19 h

SMILES: CC(C)NC(=O)OCc1c(COC(=O)NC(C)C)c(-c2ccc(F)[n+](C)c2)n2c1CCC2.[I-]
- T/C [3]: 18%
- TDS [4]: 10
- BWD [5]: -1.8 g
- KE [6]: -2.03
- KE [7]: -1.79
- BWD [8]: -0.1 g
- BWD [9]: -0.7 g
- KE [10]: -1.42
- KE [11]: 0.32
- TDS [12]: 6
- T/C [13]: 141%
- BWD [14]: -0.1 g
- TDS [15]: 3
- T/C [16]: 123%
- TDS [17]: 10
- TDS [18]: 6
- T/C [19]: 119%
- TDS [20]: 2
- TDS [21]: 0
- T/C [22]: 125%
- BWD [23]: 0.1 g
- TDS [24]: 6
- TDS [25]: 0
- T/C [26]: 112%
- KE [27]: 0.06
- BWD [28]: -0.5 g
- TDS [29]: 6
- BWD [30]: -0.7 g
- BWD [31]: -1.4 g
- T/C [32]: 158%
- TDS [33]: 6
- T/C [34]: 115%
- TDS [35]: 6
- KE [36]: -1.4
- KE [37]: -2.09
- TDS [38]: 0
- BWD [39]: 0.6 g
- BWD [40]: 0.5 g
- TDS [41]: 6
- T/C [42]: 137%
- BWD [43]: 1.2 g
- KE [44]: 1.54

SMILES: Cc1ccc(Cl)[n+](C)c1.O=S(=O)([O-])C(F)(F)F
- K obs [1]: 0.000708 min⁻¹
- half-life [2]: 269 h

SMILES: CCOC(=O)c1cc[n+](C)c(Cl)c1.O=S(=O)([O-])C(F)(F)F
- K obs [1]: 0.055 min⁻¹
- half-life [2]: 6 h

SMILES: Cc1cc(Br)c(Cl)[n+](C)c1.O=S(=O)([O-])C(F)(F)F
- K obs [1]: 0.041 min⁻¹
- half-life [2]: 17 h

SMILES: CCOC(=O)c1cc[n+](C)c(F)c1.O=S(=O)([O-])C(F)(F)F
- K obs [45]: Rate too fast

Reference: ChEMBL document CHEMBL1124794, “Synthesis, chemistry, and antineoplastic activity of alpha-halopyridinium salts: potential pyridone prodrugs of acylated vinylogous carbinolamine tumor inhibitors” (J Med Chem, 1990)
